# Test results reported in PubChem BioAssay.
# Activity calls are given as the source filed them.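 Rule for the calls, unless noted: active = viability loss from added drug above about 55%, and viability with drug at most 40%, in both replicates (limit read from the data, passing the limit was not always enough); inconclusive = both conditions met in only one replicate; inactive = neither replicate meets both conditions.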
# Legend:
# [1] = Her2 expression decrease, cell viability multiplex – SKBR3 breast tumor cells, AlphaScreen, ATP viability, primary screen (AID 461;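 active = Her2 level under about 52% in both replicate screens, with viability over 70% of control, limit read from the data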;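 for Her2 level: lower value means less Her2 protein in the cells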;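 for viability: percent of carrier control wells set as 100% viability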); details: SKBR3 Her2 protein level, 18-24 h, measured here: SKBR3 viability, ATP luminescence, at 10 µM
# [2] = target: Receptor tyrosine-protein kinase erbB-2 (Homo sapiens) (UniProt P04626); experiment: as above; details: 18-24 h, at 10 µM, stronger effect = lower value
# [3] = reduced viability of SK-BR-3 breast cancer cells – cell-based, 24 h, human, pilot screen (AID 572;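 active = viability at or below 10% of carrier control in both of two separate runs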;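 note: compound exposure lasted between 18 and 24 h rather than exactly 24 h; 100% = carrier-treated control wells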); details: SK-BR-3 viability, CellTiter-Glo luminescence, at 10 µM, stronger effect = lower value
# [4] = HUVEC growth inhibition – cell-based, human, primary screen (AID 575;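 active = viability at or below 30% in both replicate assays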;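 note: 100% = median of untreated cell wells with 0.1% DMSO on each plate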); details: HUVEC proliferation, CellTiter-Glo luminescence, 72 h; at 10 µM; stronger effect = lower value
# Outline: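 system = HUVEC primary cells | amount = 1250 cells/well | buffer or medium = supplemented EBM, 2% fetal bovine serum | dosing = single-point 10 µM, DMSO 0.1% final | times = 72 h compound incubation | detection = CTG luminescence | read-out = % viability relative to median vehicle-well signal on each plate | control set = vehicle and MePR control wells | format = collagen-coated 384-well format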
# [5] = H69AR cell proliferation blockers – human, duplicate replicates, primary screen (AID 580;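 active = viability at or under a set limit in both replicates, limit being median viability minus 3 SD, cut at about 48% in these data, passing the limit was not always enough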;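 note: 100% = mean luminescence of untreated wells and 0% = no signal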); details: H69AR lung tumor cells viability, ATP luminescence, 72 h; at 10 µM; stronger effect = lower value
# [6] = MRP1 drug-resistance reversers in H69AR cells – cell-based, doxorubicin co-treatment, pilot screen (AID 601); details: CellTiter-Glo, 72 h, at 10 µM; for differential viability (reversal): stronger effect = higher value
# [7] = yeast transport mutant growth inhibition pilot in 384-well plates, post-Golgi transport modulator project (AID 636; in the data active = inhibition above about 31%); details: absorbance 615 nm, about 18 h, stronger effect = higher value
# [8] = growth suppression of yeast trafficking mutant, preliminary HTS, modulators of trafficking downstream of Golgi apparatus project, 1536-format plate, OD 615 nm (AID 637; in the data active = inhibition above about 30%); details: yeast transport mutant growth, absorbance 615 nm, 18 h; stronger effect = higher value
# [9] = H69AR cells + 2 uM doxorubicin, measured here: viability with 2 uM doxorubicin, stronger effect = lower value
# [10] = H69AR cells, compound alone cytotoxicity
# Chain of Receptor tyrosine-protein kinase erbB-2 (Homo sapiens) (P04626 whole entry, looked up): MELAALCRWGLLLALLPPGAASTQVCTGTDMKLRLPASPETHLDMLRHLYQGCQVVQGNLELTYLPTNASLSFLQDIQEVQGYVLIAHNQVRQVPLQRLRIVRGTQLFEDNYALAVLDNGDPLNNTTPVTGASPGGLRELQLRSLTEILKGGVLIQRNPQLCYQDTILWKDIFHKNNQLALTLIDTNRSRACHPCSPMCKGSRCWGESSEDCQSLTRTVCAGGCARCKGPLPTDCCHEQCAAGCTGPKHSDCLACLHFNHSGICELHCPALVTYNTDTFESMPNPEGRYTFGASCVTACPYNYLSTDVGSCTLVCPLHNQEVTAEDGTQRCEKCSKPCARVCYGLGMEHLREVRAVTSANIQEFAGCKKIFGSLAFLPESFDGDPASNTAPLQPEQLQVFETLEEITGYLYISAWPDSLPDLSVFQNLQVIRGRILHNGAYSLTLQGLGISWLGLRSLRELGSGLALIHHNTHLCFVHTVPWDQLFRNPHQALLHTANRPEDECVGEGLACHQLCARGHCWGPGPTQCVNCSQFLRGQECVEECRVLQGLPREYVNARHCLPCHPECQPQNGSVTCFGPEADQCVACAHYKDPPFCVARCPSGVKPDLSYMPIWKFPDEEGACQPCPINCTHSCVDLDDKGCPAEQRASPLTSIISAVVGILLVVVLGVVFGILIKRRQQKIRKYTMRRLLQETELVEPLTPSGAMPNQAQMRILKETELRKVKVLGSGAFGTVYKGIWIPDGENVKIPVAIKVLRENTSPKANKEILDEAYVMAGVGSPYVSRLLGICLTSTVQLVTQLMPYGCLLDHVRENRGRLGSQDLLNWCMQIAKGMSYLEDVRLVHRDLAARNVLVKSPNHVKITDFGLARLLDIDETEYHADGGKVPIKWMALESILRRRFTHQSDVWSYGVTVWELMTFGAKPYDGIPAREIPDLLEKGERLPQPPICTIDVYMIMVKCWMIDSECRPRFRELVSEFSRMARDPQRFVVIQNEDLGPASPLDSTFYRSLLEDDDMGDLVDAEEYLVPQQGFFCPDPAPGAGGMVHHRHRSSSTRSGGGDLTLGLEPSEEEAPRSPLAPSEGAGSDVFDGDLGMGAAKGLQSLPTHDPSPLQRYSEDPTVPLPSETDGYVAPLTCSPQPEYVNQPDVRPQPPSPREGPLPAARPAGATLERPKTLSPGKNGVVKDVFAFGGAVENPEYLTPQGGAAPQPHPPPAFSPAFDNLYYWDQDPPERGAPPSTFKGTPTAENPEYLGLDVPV
Compound,viability [1] [%],Her2 level [2],viability [3],viability [4],viability [5],differential viability (reversal) ([6]; H69AR cells + 2 uM doxorubicin),"viability [6, 9] [%]","viability [6, 10] [%]",inhibition [7],inhibition [8]
O=C(CSC1=NC(=O)C(Cc2ccccc2)C(=O)N1)NC1CCCCC1 (stereo not given),100,118% (inactive),100% (inactive),87.8% (inactive),91.7% (inactive),8.56% (inactive),83.2,91.7,-0.53% (inactive),23.1% (inactive)
Cc1cc2ncc(C(=O)Nc3ccccc3)c(C)n2n1,94,94% (inactive),94% (inactive),124% (inactive),99.5% (inactive),12.7% (inactive),86.8,99.5,-4.34% (inactive),-0.48% (inactive)
COc1cc(CC(=O)Nc2ncc(C)s2)cc(OC)c1OC,109,96% (inactive),109% (inactive),90.8% (inactive),91.5% (inactive),2.69% (inactive),88.8,91.5,-3.2% (inactive),5.74% (inactive)
CCc1nnc(NC(=O)C2CCN(c3nccc(C)n3)CC2)s1,112,93% (inactive),112% (inactive),100% (inactive),99.5% (inactive),5.65% (inactive),93.9,99.5,-6.22% (inactive),-2.17% (inactive)
O=C(Oc1ccc(Cl)cc1N1C(=O)CCC1=O)c1ccco1,96.5,74% (inactive),96.5% (inactive),78% (inactive),90.9% (inactive),3.6% (inactive),87.3,90.9,-3.65% (inactive),2.46% (inactive)
O=C(O)C1CCCCC1C(=O)NCCc1ccccc1 (stereo not given),87.5,104% (inactive),87.5% (inactive),103% (inactive),99.2% (inactive),7.15% (inactive),92,99.2,0.55% (inactive),10.3% (inactive)
CCC(Sc1ncccc1C(=O)O)C(=O)N1CCCC1 (stereo not given),92,93.5% (inactive),92% (inactive),95.5% (inactive),101% (inactive),14% (inactive),87.2,101,2.47% (inactive),-5.9% (inactive)
COc1ccc(N2CCN(Cc3nc(-c4ccc(Cl)cc4Cl)no3)CC2)cc1,117,83.5% (inactive),117% (inactive),70.5% (inactive),91.5% (inactive),9.36% (inactive),82.2,91.5,-4.68% (inactive),-5.57% (inactive)
Cc1c(C(=O)Nc2cnccn2)oc2ccccc12,110,72% (inactive),110% (inactive),58.6% (inactive),37.4% (active),-35.3% (inactive),72.7,37.4,-5.6% (inactive),3.49% (inactive)
Cn1c(-c2cc(Br)ccc2O)n[nH]c1=S,89.5,110% (inactive),89.5% (inactive),87% (inactive),92.9% (inactive),3.24% (inactive),89.7,92.9,4.03% (inactive),-9.84% (inactive)
CC(C)(C)n1nc2c(c1NC(=O)COc1ccc(Cl)cc1)CSC2,97.5,79.5% (inactive),97.5% (inactive),80.5% (inactive),91.4% (inactive),-10.3% (inactive),102,91.4,-5% (inactive),-0.16% (inactive)
COc1cccc(-c2noc(-c3cccs3)n2)c1,96.5,87% (inactive),96.5% (inactive),75.1% (inactive),81.5% (inactive),-29.2% (inactive),111,81.5,2.08% (inactive),-4.29% (inactive)
Cc1ccc(CCNC(=O)Cn2cccc2)cc1,112,98% (inactive),112% (inactive),110% (inactive),99.5% (inactive),5.51% (inactive),94,99.5,-4.73% (inactive),0.67% (inactive)
CCOc1ccc(C2/C(=C(/O)c3ccc(OC)cc3)C(=O)C(=O)N2c2cc(C)on2)cc1OC (stereo not given),85,144% (inactive),85% (inactive),82.3% (inactive),89.4% (inactive),-10.3% (inactive),99.7,89.4,1.45% (inactive),10.7% (inactive)
O=C(O)c1cc2c([nH]c1=O)CCCC2,93.5,81.5% (inactive),93.5% (inactive),95% (inactive),88.8% (inactive),0.75% (inactive),88,88.8,-2.24% (inactive),-1.82% (inactive)
O=C(Cc1cccs1)Nc1nnc(CCc2ccccc2)s1,110,91.5% (inactive),110% (inactive),88.7% (inactive),80.7% (inactive),-5.74% (inactive),86.4,80.7,-0.78% (inactive),-0.5% (inactive)

Compound,viability [1] [%],Her2 level [2],viability [3],viability [4],viability [5],differential viability (reversal) ([6]; H69AR cells + 2 uM doxorubicin),"viability [6, 9] [%]","viability [6, 10] [%]",inhibition [7],inhibition [8]
CC1CN(C(=O)c2scc3c2OCCO3)CC(C)O1 (stereo not given),102,76% (inactive),102% (inactive),101% (inactive),104% (inactive),12.1% (inactive),91.9,104,-7.3% (inactive),5.24% (inactive)
O=C(C1CCCN(S(=O)(=O)c2cnc[nH]2)C1)N1CC(=O)N(CCc2ccccc2)C(=O)C1 (stereo not given),93.5,92% (inactive),93.5% (inactive),105% (inactive),95% (inactive),-4.7% (inactive),99.7,95,-0.8% (inactive),21.6% (inactive)
O=C(C(c1ccccc1)c1ccccc1)N1CCN(Cc2ccccn2)CC1,81,112% (inactive),81% (inactive),84.7% (inactive),93.4% (inactive),-0.39% (inactive),93.8,93.4,-1.03% (inactive),-5.83% (inactive)
O=C(NCCCN1CCCC1=O)c1cncc(Br)c1,97,83.5% (inactive),97% (inactive),98.5% (inactive),103% (inactive),10.1% (inactive),93,103,-6.67% (inactive),6.56% (inactive)
Cn1c(=O)c2c(nc(NCCCO)n2CCc2ccccc2)n(C)c1=O,94,138% (inactive),94% (inactive),93.7% (inactive),87.1% (inactive),-2.35% (inactive),89.4,87.1,5.45% (inactive),-2.83% (inactive)
CCOP(=O)(c1ccc(N(C)C)cc1)C(O)c1cc(OC)c(OC)c(OC)c1 (stereo not given),76.5,80% (inactive),76.5% (inactive),80.6% (inactive),87.4% (inactive),-0.05% (inactive),87.4,87.4,-3.68% (inactive),-2.38% (inactive)
OCCN1CCN(CC(O)COc2ccc3ccccc3c2)CC1 (stereo not given),88.5,82% (inactive),88.5% (inactive),92.8% (inactive),102% (inactive),10% (inactive),92.3,102,-4.8% (inactive),5.25% (inactive)
Cc1ccc(Cl)cc1N1CCN(C(=O)C2CCCN(S(=O)(=O)c3cnc[nH]3)C2)CC1 (stereo not given),86.5,99.5% (inactive),86.5% (inactive),69.8% (inactive),83.8% (inactive),5.75% (inactive),78,83.8,-2.93% (inactive),-2.62% (inactive)
COc1ccc(C2CC(=O)c3cnc(NC(=O)c4ccccc4OC)nc3C2)c(OC)c1 (stereo not given),97.5,49% (active),97.5% (inactive),75.1% (inactive),87% (inactive),-5.78% (inactive),92.7,87,-5.07% (inactive),1.15% (inactive)
CCOc1ccc(N(CC)C(=O)COc2cc(=O)n(C)c3ccccc23)cc1,84.5,86% (inactive),84.5% (inactive),93.6% (inactive),86.1% (inactive),-2.48% (inactive),88.6,86.1,-3.07% (inactive),0.98% (inactive)
CC(=O)c1ccc(NC(=O)c2noc3c2CCCCC3)cc1,126,88% (inactive),126% (inactive),114% (inactive),98% (inactive),17.3% (inactive),80.6,98,-5.26% (inactive),0.73% (inactive)
COc1ccccc1OCCOc1ccccc1/C=N/n1cnnc1,81.5,104% (inactive),81.5% (inactive),96.4% (inactive),70.9% (inactive),-22.5% (inactive),93.5,70.9,1.28% (inactive),-5% (inactive)
CCc1nnc(NC(=O)CSc2nnc(-c3ccc(OC)cc3)n2C)s1,87,94% (inactive),87% (inactive),89.3% (inactive),104% (inactive),5.08% (inactive),98.6,104,-2.8% (inactive),1.8% (inactive)
COc1cc(CN(C)CC(=O)c2[nH]c(C)c(C(C)=O)c2C)ccc1OC(F)F,104,82.5% (inactive),104% (inactive),97.3% (inactive),85% (inactive),6.44% (inactive),78.6,85,-5.2% (inactive),-5.08% (inactive)
Cc1ccc(-c2cc(C(F)(F)F)n3ncc(C(=O)O)c3n2)cc1,91,90.5% (inactive),91% (inactive),113% (inactive),99.7% (inactive),7.33% (inactive),92.4,99.7,-7.87% (inactive),0.48% (inactive)
